Target: Prothrombin (Homo sapiens, UniProt P00734)
Test: Inhibition of human alpha-thrombin assessed as spectrozyme TH hydrolysis after 10 mins by spectrophotometric analysis
Procedure, shortened: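 Human α-thrombin (~5 nM initial) preincubated 10 min with inhibitor (4 μg/ml to 5 mg/ml stocks) at 25 °C. Buffer: 20 mM Tris-HCl pH 7.4, 100 mM NaCl, 2.5 mM CaCl2, 0.1% PEG 8000. Fractional residual activity fitted to logistic equation (Hill slope fixed at 1) for IC50 and efficacy ΔY.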

With `CCOC(=O)c1c(C)oc2cc(OC(=O)N3CCOCC3)c(OS(=O)(=O)O)cc12` the IC50 was > 2500 µM.
